Measured values taken from ChEMBL document CHEMBL5303300, “EUbOPEN Chemogenomics Library - Multiplex” (2023).
Several values for one entry are separate records, joined by “and”; a condition that tells them apart may be missing. Identical values can stand only once.

Columns and labels:
Type in all cases: toxicity, cell-based
HEK-293T = assay: Multiplex assay against HEK293T; conditions: human, number of replicates 2
Method in brief: (§1)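 Hoechst33342, BioTracker Green Microtubule Cytoskeleton Dye, MitoTracker Red and Annexin V Alexa Fluor 680 were added to live cells at seeding, and imaging on a CQ1 microscope at 37°C and 5% CO2 followed compound addition. Gating by CellPathfinder machine learning separated cells into Hoechst high-intensity objects or normal cells, then normal cells into healthy, pyknosed or fragmented nuclei, then pyknosed cells into mitotic or apoptotic. Per cents of healthy-nucleus cells are reported for the tubulin, mitochondrial-mass and membrane-permeability phenotypes.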

Fibroblast = assay: Multiplex assay against human fibroblast; conditions: number of replicates 2; method in brief: as §1
U2OS = assay: Multiplex assay against U2OS; conditions: human, number of replicates 2; method in brief: as §1
[1] = 12 h, 1 µM, compound concentration 1 uM
[2] = 12 h, 10 µM, compound concentration 10 uM
[3] = 24 h, 1 µM, compound concentration 1 uM
[4] = 24 h, 10 µM, compound concentration 10 uM
[5] = 48 h, 1 µM, compound concentration 1 uM
[6] = 48 h, 10 µM, compound concentration 10 uM

CS(=O)(=O)c1ccc(C(=O)Nc2ccc(F)c(COc3ccc(Br)cc3CN3CC[C@H](O)C3)c2)c(Cl)c1.O=CO
Population Apoptotic (%) (HEK-293T; [1]): 55% and 45% | Population Healthy Nuclei (%) (HEK-293T; [1]): 81% and 82% | Population Mitotic Cells (%) (HEK-293T; [1]): 44% and 54% | Population Normal (%) (HEK-293T; [1]): 94% and 93% | Total Cell Count (HEK-293T; [1]): 519 and 629 | Population Apoptotic (%) (HEK-293T; [2]): 61% and 58% | Population Healthy Nuclei (%) (HEK-293T; [2]): 87% and 82% | Population Normal (%) (HEK-293T; [2]): 91% and 88% | Total Cell Count (HEK-293T; [2]): 484 and 427 | Population Apoptotic (%) (HEK-293T; [3]): 60% and 47% | Population Healthy Nuclei (%) (HEK-293T; [3]): 80% and 83% | Population Mitotic Cells (%) (HEK-293T; [3]): 52% | Population Normal (%) (HEK-293T; [3]): 92% and 93% | Total Cell Count (HEK-293T; [3]): 796 and 885 | Population Apoptotic (%) (HEK-293T; [4]): 69% and 68% | Population Healthy Nuclei (%) (HEK-293T; [4]): 85% and 79% | Population Mitotic Cells (%) (HEK-293T; [4]): 30% | Population Normal (%) (HEK-293T; [4]): 90% and 91% | Total Cell Count (HEK-293T; [4]): 489 and 456 | Population Apoptotic (%) (HEK-293T; [5]): 29% and 26% | Population Healthy Nuclei (%) (HEK-293T; [5]): 83% and 86% | Population Mitotic Cells (%) (HEK-293T; [5]): 70% and 73% | Population Normal (%) (HEK-293T; [5]): 89% and 92% | Total Cell Count (HEK-293T; [5]): 1639 and 1757 | Population Apoptotic (%) (HEK-293T; [6]): 74% and 55% | Population Healthy Nuclei (%) (HEK-293T; [6]): 82% and 85% | Population Mitotic Cells (%) (HEK-293T; [6]): 25% and 44% | Population Normal (%) (HEK-293T; [6]): 86% and 90% | Total Cell Count (HEK-293T; [6]): 548 and 631 | Population Apoptotic (%) (Fibroblast; [1]): 42% and 43% | Population Fragmented Nuclei (%) (Fibroblast; [1]): 7% and 9% | Population Healthy Nuclei (%) (Fibroblast; [1]): 63% and 67% | Population Hoechst High Intensity Objects (%) (Fibroblast; [1]): 0% | Population Normal (%) (Fibroblast; [1]): 100% | Total Cell Count (Fibroblast; [1]): 217 and 239 | Population Apoptotic (%) (Fibroblast; [2]): 42% and 43% | Population Fragmented Nuclei (%) (Fibroblast; [2]): 21% | Population Healthy Nuclei (%) (Fibroblast; [2]): 50% and 52% | Population Hoechst High Intensity Objects (%) (Fibroblast; [2]): 0% | Population Normal (%) (Fibroblast; [2]): 100% and 99% | Total Cell Count (Fibroblast; [2]): 194 and 258 | Population Apoptotic (%) (Fibroblast; [3]): 42% and 57% | Population Fragmented Nuclei (%) (Fibroblast; [3]): 10% and 14% | Population Healthy Nuclei (%) (Fibroblast; [3]): 64% and 69% | Population Hoechst High Intensity Objects (%) (Fibroblast; [3]): 0% | Population Normal (%) (Fibroblast; [3]): 100% and 99% | Total Cell Count (Fibroblast; [3]): 220 and 253 | Population Apoptotic (%) (Fibroblast; [4]): 72% and 81% | Population Fragmented Nuclei (%) (Fibroblast; [4]): 15% | Population Healthy Nuclei (%) (Fibroblast; [4]): 62% and 52% | Population Hoechst High Intensity Objects (%) (Fibroblast; [4]): 0% | Population Normal (%) (Fibroblast; [4]): 100% and 99% | Total Cell Count (Fibroblast; [4]): 197 and 255 | Population Apoptotic (%) (Fibroblast; [5]): 71% and 78% | Population Fragmented Nuclei (%) (Fibroblast; [5]): 18% and 14% | Population Healthy Nuclei (%) (Fibroblast; [5]): 64% and 73% | Population Hoechst High Intensity Objects (%) (Fibroblast; [5]): 0% | Population Normal (%) (Fibroblast; [5]): 99% | Total Cell Count (Fibroblast; [5]): 244 and 243 | Population Apoptotic (%) (Fibroblast; [6]): 88% | Population Fragmented Nuclei (%) (Fibroblast; [6]): 20% and 15% | Population Healthy Nuclei (%) (Fibroblast; [6]): 58% and 63% | Population Hoechst High Intensity Objects (%) (Fibroblast; [6]): 0% | Population Normal (%) (Fibroblast; [6]): 100% and 98% | Total Cell Count (Fibroblast; [6]): 178 and 242 | Population Apoptotic (%) (U2OS; [1]): 60% | Population Healthy Nuclei (%) (U2OS; [1]): 60% and 82% | Population Normal (%) (U2OS; [1]): 100% | Population Pyknosed Nuclei (%) (U2OS; [1]): 10% | Population Apoptotic (%) (U2OS; [2]): 91% and 68% | Population Healthy Nuclei (%) (U2OS; [2]): 41% and 73% | Population Normal (%) (U2OS; [2]): 100% and 98% | Population Pyknosed Nuclei (%) (U2OS; [2]): 22% | Population Apoptotic (%) (U2OS; [3]): 77% and 65% | Population Healthy Nuclei (%) (U2OS; [3]): 62% and 84% | Population Normal (%) (U2OS; [3]): 100% | Population Pyknosed Nuclei (%) (U2OS; [3]): 13% | Population Apoptotic (%) (U2OS; [4]): 71% and 92% | Population Healthy Nuclei (%) (U2OS; [4]): 61% and 47% | Population Normal (%) (U2OS; [4]): 98% and 100% | Population Apoptotic (%) (U2OS; [5]): 100% and 93% | Population Healthy Nuclei (%) (U2OS; [5]): 67% and 88% | Population Normal (%) (U2OS; [5]): 100% | Population Pyknosed Nuclei (%) (U2OS; [5]): 9% | Population Apoptotic (%) (U2OS; [6]): 94% and 89% | Population Healthy Nuclei (%) (U2OS; [6]): 23% and 51% | Population Normal (%) (U2OS; [6]): 97% and 100% | Population Pyknosed Nuclei (%) (U2OS; [6]): 41% and 39%
